Assay results gathered from unrelated publications.
Compare with care: the assays were run in different laboratories.
Target: Serine/threonine-protein kinase ULK2 (ULK2, Homo sapiens, UniProt Q8IYT8)
Residues used in one study (Q8IYT8 1-1036): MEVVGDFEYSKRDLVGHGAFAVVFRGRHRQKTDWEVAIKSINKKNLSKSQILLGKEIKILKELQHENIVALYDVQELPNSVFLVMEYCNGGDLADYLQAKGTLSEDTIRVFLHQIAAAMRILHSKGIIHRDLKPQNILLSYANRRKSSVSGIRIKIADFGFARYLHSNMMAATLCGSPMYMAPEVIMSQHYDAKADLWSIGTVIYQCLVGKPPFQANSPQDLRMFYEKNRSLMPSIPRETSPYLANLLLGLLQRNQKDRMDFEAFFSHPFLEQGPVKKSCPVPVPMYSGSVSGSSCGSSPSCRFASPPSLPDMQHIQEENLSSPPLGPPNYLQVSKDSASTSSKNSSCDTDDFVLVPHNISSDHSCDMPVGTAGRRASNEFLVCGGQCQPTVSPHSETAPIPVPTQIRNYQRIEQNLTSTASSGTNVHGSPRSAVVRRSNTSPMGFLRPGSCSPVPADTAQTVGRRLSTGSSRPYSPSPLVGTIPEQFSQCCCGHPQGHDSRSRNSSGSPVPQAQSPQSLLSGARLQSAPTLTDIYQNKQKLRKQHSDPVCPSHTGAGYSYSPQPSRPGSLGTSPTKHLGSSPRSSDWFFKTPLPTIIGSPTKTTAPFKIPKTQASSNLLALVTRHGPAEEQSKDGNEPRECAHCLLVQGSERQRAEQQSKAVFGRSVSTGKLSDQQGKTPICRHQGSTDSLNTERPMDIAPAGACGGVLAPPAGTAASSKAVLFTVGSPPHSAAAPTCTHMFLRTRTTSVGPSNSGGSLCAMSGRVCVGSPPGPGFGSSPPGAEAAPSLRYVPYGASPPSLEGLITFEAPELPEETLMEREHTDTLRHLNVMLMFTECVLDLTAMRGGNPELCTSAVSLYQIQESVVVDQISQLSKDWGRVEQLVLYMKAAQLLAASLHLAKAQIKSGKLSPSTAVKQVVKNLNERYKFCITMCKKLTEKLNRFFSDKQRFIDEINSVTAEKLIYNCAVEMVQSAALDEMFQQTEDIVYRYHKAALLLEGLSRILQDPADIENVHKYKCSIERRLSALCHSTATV

Compound	test	system	setting	measurement	result
CCCCN(CCCC)C(=O)CN1C[C@@H](c2cc(OC)c3c(c2)OCO3)[C@H](C(=O)O)[C@H]1CC(C)(C)CCC	cell-free assay, competition with immobilised ligand		1 µM	remaining binding	89.2%
C[S+]([O-])c1ccc(-c2nc(-c3ccncc3)c(-c3ccc(F)cc3)[nH]2)cc1 (stereo not shown)	cell-free assay		0.5 µM	remaining signal	83.5%
Cc1cnc(NC2CCOCC2)nc1-n1cnc(C(=O)NC(CN)c2cc(F)cc(Cl)c2)c1 (stereo not shown)	enzyme activity, inhibitor, radiometric		1 µM	remaining activity	110%
FC(F)(F)Oc1cccc(-c2cnc3ccc(-c4ccncc4)nn23)c1	enzyme activity, inhibitor, radiometric		5 µM	activity vs control	95%
CN(C(=O)c1ccccc1)c1cc(N(C)c2ccc3c(c2)CCc2ccc(C(=O)NCCN4CCOCC4)cc2C3=O)ccc1F	cell-free assay, competition with immobilised ligand		1 µM	remaining binding	100%
CS(=O)(=O)CCNCc1ccc(-c2ccc3ncnc(Nc4ccc(OCc5cccc(F)c5)c(Cl)c4)c3c2)o1	cell-free assay		0.5 µM	remaining signal	104%
Nc1c(C(=O)NCc2ccc(C(=O)NCCCC3CCCCC3)cc2)cnn1-c1ccccc1	cell-free assay, competition with immobilised ligand		0.1 µM	remaining binding	100%
COc1cc(Nc2cnc(C#N)c(O[C@H](C)CN(C)C)n2)ncc1-c1cnn(C)c1	enzyme activity, inhibitor, radiometric		1 µM	remaining activity	42%
Cc1cc(NC(=O)c2cccc3cc(-c4cccc5[nH]nc(N)c45)ccc23)ccc1F	enzyme activity, inhibitor		0.1 µM	activity vs control	105%
CNC(=O)c1cc(Oc2ccc(NC(=O)Nc3ccc(Cl)c(C(F)(F)F)c3)cc2)ccn1	cell-free assay		0.5 µM	remaining signal	106%
Cc1ccc(C(=O)NCc2ccsc2)cc1C#Cc1cn(C(C)C)c2ncnc(N)c12	enzyme activity, inhibitor		1 µM	activity vs control	92%
CCCOc1ccc(OC)c(F)c1C(=O)c1ccc(C(=O)N[C@@H]2CNC[C@H]2NC(=O)c2ccc3[nH]ncc3c2)cc1	enzyme activity, inhibitor		10 µM	remaining activity	101%
COc1cc(-c2cn(C3CCc4ccccc4N(CC(F)(F)F)C3=O)nn2)ccc1-n1ccc(C)n1 (stereo not shown)	cell-free assay, competition with immobilised ligand		1 µM	remaining binding	88%
Nc1ncnc2occ(-c3ccc(NC(=O)Nc4cc(C(F)(F)F)ccc4F)cc3)c12	cell-free assay, inhibitor		20 µM	remaining signal	8.8%
CCN(CC)c1ccc(C2=NNC(=O)CC2C)cc1[N+](=O)[O-] (stereo not shown)	enzyme activity, inhibitor		10 µM	remaining activity	97%
CS(=O)(=O)Nc1cccc(-c2csc(NC(=O)CSc3nc4nccnc4c(=O)n3CCc3ccccc3)n2)c1	enzyme activity, inhibitor		10 µM	inhibition	-2%
N#Cc1ccc(Nc2ccc3[nH]c(=O)[nH]c3c2)c(Cl)c1	cell-free assay, competition with immobilised ligand		1 µM	remaining binding	99%
CCN1CCN(Cc2ccc(NC(=O)c3ccc(C)c(Oc4ccnc5[nH]ccc45)c3)cc2C(F)(F)F)CC1	target engagement in cells, inhibitor, chemoproteomics	Huh-7	1 µM	inhibition	-16.6%
O=C(Nc1cnn(-c2csc(C(=O)NC3COC3)c2)c1)Nc1c(F)cccc1Cl	enzyme activity, inhibitor		5 µM	remaining activity	105%
Cc1nc(C2CCN(C(=O)c3ccc(OC(F)(F)F)cc3N)CC2)c2ncc(N3CCN(C)CC3)cc2n1	cell-free assay, competition with immobilised ligand		1 µM	remaining binding	100%
N#CCCc1ccc2c(c1)-c1[nH]c3ccc([N+](=O)[O-])cc3c1CC(=O)N2	cell-free assay		0.5 µM	remaining signal	73.1%
Cc1sc(C(=O)NC2COC2)cc1-n1cc(NC(=O)Nc2c(F)cccc2Cl)cn1	enzyme activity, inhibitor		10 µM	remaining activity	74.9%
